In ChEMBL document CHEMBL4004861, “Novel 2,3-disubstituted quinazoline-4(3H)-one molecules derived from amino acid linked sulphonamide as a potent malarial antifolates for DHFR inhibition” (Eur J Med Chem, 2017):
≈ marks a conversion by molar mass, not a printed value.

Experiments:
[1] = tested on: Plasmodium falciparum; test: Antimalarial activity against Plasmodium falciparum; assay type: functional
In short: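 Drug stocks diluted in complete medium (RPMI 1640 plus 10% human serum) over seven dilutions, 0.0001 up to 100 mg/mL as printed. Reference antimalarials run as positive controls in every experiment. Percent inhibition at each concentration was calculated against untreated control to give IC50.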

[2] = target: T1, Dihydrofolate reductase (Bos taurus, UniProt P00376); test: Inhibition of bovine liver DHFR using FH2 as substrate preincubated for 2 mins followed by substrate addition in presence of NADPH
T1 sequence (P00376 whole entry): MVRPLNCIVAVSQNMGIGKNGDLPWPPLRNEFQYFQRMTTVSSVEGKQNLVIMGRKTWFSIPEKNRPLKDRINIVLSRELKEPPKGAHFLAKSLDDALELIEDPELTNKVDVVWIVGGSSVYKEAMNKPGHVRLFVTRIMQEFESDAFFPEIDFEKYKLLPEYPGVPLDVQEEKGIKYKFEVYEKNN

[3] = tested on: Plasmodium falciparum; test: Antimalarial activity against Plasmodium falciparum assessed as reduction in parasitic LDH activity by Malstat reagent based spectrophotometric method; assay type: functional
In short: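 Parasite lactate dehydrogenase (Malstat) read spectrophotometrically at 650 nm. Compounds were in RPMI 1640 with 10% human serum, seven dilutions.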

[4] = Selectivity index, ratio of IC50 for African green monkey Vero cells to IC50 for bovine liver DHFR
In short: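 Bovine liver DHFR (0.02 units) in 50 mM Tris-HCl pH 7.4 with 50 µM NADPH, compounds in DMSO at final 10⁻¹¹–10⁻⁵ M, total volume 2.0 ml. Mixture held 2 min at room temperature, then started with 25 µM FH2, and ΔA/min at 340 nm recorded. […] SI = Vero IC50 / DHFR IC50, triplicate averages.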

[5] = tested on: Plasmodium falciparum; test: Antimalarial activity against Plasmodium falciparum infected in RBC after 5 days by MTT assay; assay type: functional
In short: (§1)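 MTT reduction, run in parallel on infected and on normal uninfected RBC cultures and read at 565 and 690 nm. Compounds were in RPMI 1640 with 10% human serum, seven dilutions. Drug-free, parasite-free RBC cultures were set as maximum activity, with untreated, uninfected and cell-free controls. EC50 (parasite) and CC50 (RBC) were derived, and SI = CC50/EC50.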

[6] = Selectivity index, ratio of CC50 for RBC (unknown origin) to EC50 for Plasmodium falciparum infected in RBC; in short: as §1
[7] = tested on: Vero; test: Cytotoxicity against African green monkey Vero cells assessed as reduction in cell viability up to 15 ug/ml after 72 hrs by MTT assay; assay type: cell-based; details: chlorocebus sabaeus
In short: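 Vero cells were exposed to compounds for 72 h at 37 °C, with MTT conversion to formazan read at 540 nm. Viability was calculated relative to cells treated with 0.1% DMSO medium. Triplicate treatments; IC50 derived. Cells were tested up to 15 µg/mL.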

Cc1ccccc1-n1c(C(CC(C)C)NS(=O)(=O)c2ccc(N)cc2)nc2ccccc2c1=O (stereo not drawn)
IC50 [1]: 0.72 µg/mL (≈ 1.51 µM)

CC(C)CC(NS(=O)(=O)c1ccc(N)cc1)c1nc2ccccc2c(=O)n1Nc1ccccc1 (stereo not drawn)
IC50 [1]: 1.05 µg/mL (≈ 2.2 µM)

CC(C)CC(NS(=O)(=O)c1ccc(N)cc1)c1nc2ccccc2c(=O)n1-c1ccc(Cl)cc1 (stereo not drawn)
IC50 [2]: 0.0563 µM
IC50 [3]: 96.38 ppm
Ratio IC50 [4]: 535.71
EC50 [5]: 115.61 ppm
IC50 [1]: 0.068 µg/mL (≈ 0.137 µM)
Ratio CC50/EC50 [6]: 87.7
Activity [7]: Non-Toxic

CC(C)CC(NS(=O)(=O)c1ccc(N)cc1)c1nc2ccccc2c(=O)n1-c1ccc(Br)cc1 (stereo not drawn)
IC50 [2]: 0.161 µM
IC50 [3]: 37240 ppm
Ratio IC50 [4]: 172.14
EC50 [5]: 1909 ppm
IC50 [1]: 0.068 µg/mL (≈ 0.126 µM)
Ratio CC50/EC50 [6]: 15.3
Activity [7]: Non-Toxic

COc1cccc(-n2c(C(CC(C)C)NS(=O)(=O)c3ccc(N)cc3)nc3ccccc3c2=O)c1 (stereo not drawn)
IC50 [1]: 0.78 µg/mL (≈ 1.58 µM)

COc1cc(Cc2cnc(N)nc2N)cc(OC)c1OC [TRIMETHOPRIM]
IC50 [1]: 0.38 µg/mL (≈ 1.31 µM)

CCc1nc(N)nc(N)c1-c1ccc(Cl)cc1 [PYRIMETHAMINE]
IC50 [1]: 0.25 µg/mL (≈ 1.01 µM)

CC(C)CC(NS(=O)(=O)c1ccc(N)cc1)c1nc2ccccc2c(=O)n1-c1ccccc1 (stereo not drawn)
IC50 [1]: 0.68 µg/mL (≈ 1.47 µM)

CC(C)CC(NS(=O)(=O)c1ccc(N)cc1)c1nc2ccccc2c(=O)n1-c1ccccc1F (stereo not drawn)
IC50 [1]: 1.01 µg/mL (≈ 2.11 µM)

CC(C)CC(NS(=O)(=O)c1ccc(N)cc1)c1nc2ccccc2c(=O)n1-c1ccccc1Cl (stereo not drawn)
IC50 [1]: 0.136 µg/mL (≈ 0.274 µM)

CCN(CC)CCCC(C)Nc1ccnc2cc(Cl)ccc12 (stereo not drawn) [CHLOROQUINE]
IC50 [2]: 0.0313 µM
EC50 [5]: 28.97 ppm

CC(C)CC(NS(=O)(=O)c1ccc(N)cc1)c1nc2ccccc2c(=O)n1-c1cccc([N+](=O)[O-])c1 (stereo not drawn)
IC50 [1]: 0.78 µg/mL (≈ 1.54 µM)

CC(C)CC(NS(=O)(=O)c1ccc(N)cc1)c1nc2ccccc2c(=O)n1-c1ccccc1[N+](=O)[O-] (stereo not drawn)
IC50 [1]: 0.92 µg/mL (≈ 1.81 µM)

CC(C)CC(NS(=O)(=O)c1ccc(N)cc1)c1nc2ccccc2c(=O)n1-c1cccc(Br)c1 (stereo not drawn)
IC50 [1]: 0.78 µg/mL (≈ 1.44 µM)

CC(C)CC(NS(=O)(=O)c1ccc(N)cc1)c1nc2ccccc2c(=O)n1-c1cccc(Cl)c1 (stereo not drawn)
IC50 [2]: 0.0724 µM
IC50 [3]: 524.8 ppm
Ratio IC50 [4]: 416.66
EC50 [5]: 368.97 ppm
IC50 [1]: 0.068 µg/mL (≈ 0.137 µM)
Ratio CC50/EC50 [6]: 50.6
Activity [7]: Non-Toxic

Cc1ccc(-n2c(C(CC(C)C)NS(=O)(=O)c3ccc(N)cc3)nc3ccccc3c2=O)cc1 (stereo not drawn)
IC50 [1]: 0.67 µg/mL (≈ 1.41 µM)

CC(C)CC(NS(=O)(=O)c1ccc(N)cc1)c1nc2ccccc2c(=O)n1-c1ccc([N+](=O)[O-])cc1 (stereo not drawn)
IC50 [1]: 0.84 µg/mL (≈ 1.65 µM)

CC(C)CC(NS(=O)(=O)c1ccc(N)cc1)c1nc2ccccc2c(=O)n1-c1ccccc1Br (stereo not drawn)
IC50 [2]: 0.168 µM
IC50 [3]: 3380 ppm
Ratio IC50 [4]: 164.83
EC50 [5]: 2831 ppm
IC50 [1]: 0.068 µg/mL (≈ 0.126 µM)
Ratio CC50/EC50 [6]: 20.6
Activity [7]: Non-Toxic

CC(C)CC(NS(=O)(=O)c1ccc(N)cc1)c1nc2ccccc2c(=O)n1-c1ccc(F)cc1 (stereo not drawn)
IC50 [1]: 1.12 µg/mL (≈ 2.33 µM)

COc1ccccc1-n1c(C(CC(C)C)NS(=O)(=O)c2ccc(N)cc2)nc2ccccc2c1=O (stereo not drawn)
IC50 [1]: 0.72 µg/mL (≈ 1.46 µM)

COc1ccc(-n2c(C(CC(C)C)NS(=O)(=O)c3ccc(N)cc3)nc3ccccc3c2=O)cc1 (stereo not drawn)
IC50 [2]: 0.0974 µM
IC50 [3]: 8317 ppm
Ratio IC50 [4]: 312.5
EC50 [5]: 1009 ppm
IC50 [1]: 0.068 µg/mL (≈ 0.138 µM)
Ratio CC50/EC50 [6]: 19500
Activity [7]: Non-Toxic

Cc1cccc(-n2c(C(CC(C)C)NS(=O)(=O)c3ccc(N)cc3)nc3ccccc3c2=O)c1 (stereo not drawn)
IC50 [1]: 1.28 µg/mL (≈ 2.69 µM)
